Data set [1] relates to Human immunodeficiency virus 2. In words: Antiviral activity against HIV-2 ROD. The class given is functional, organism-based. The note with it: ISOLATE ROD.
Data set [2] concerns the target Human immunodeficiency virus type 1 reverse transcriptase (Human immunodeficiency virus 1, UniProt Q72547). The data set can be described thus: Inhibition of GST-tagged recombinant wild type HIV-1 reverse transcriptase p66/p51 RNA-dependent DNA polymerase activity expressed in Escherichia coli JM109 using dTTP as substrate after 40 mins by spectrofluorometric analysis.

Data set [3] can be described thus: Selectivity index, ratio of CC50 for human MT4 cells to EC50 for HIV-1 3B. The class given is toxicity, cell-based. To be noted: read-out: Ratio CC50/EC50. The method in brief: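 Calculated as CC50/EC50, both from MT-4 cells: CC50 from the parallel viability assay, EC50 from the 5-day HIV-1 IIIB cytopathicity assay.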
Data set [4] is described as follows: Cytotoxicity against human MT4 cells assessed as cell viability. The class given is cell-based. The method in brief:
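Uninfected MT-4 cells run in parallel with the antiviral assay. CC50 = concentration reducing MT-4 cell viability by 50%.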

For data set [5], the system named is Human immunodeficiency virus 1. In words: Antiviral activity against NNRTI-resistant HIV-1 RES056 harboring reverse transcriptase K103N/Y181C double mutant. The class given is functional, organism-based. Summed up: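 MT-4 cells were infected with virus at about 100 times the CCID50 per ml of cell suspension and mixed with serial compound dilutions. They were incubated 5 days at 37 °C, then viable cells were counted. EC50 is the concentration that reduces virus-induced cytopathic effect by 50%. Cytotoxicity was measured in parallel in MT-4 cells.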

Data set [6] deals with Human immunodeficiency virus 1. The data set can be described thus: Antiviral activity against HIV-1 3B infected in human MT4 cells assessed as inhibition of virus-induced cytopathic effect after 5 days. The class given is functional, organism-based. The note with it: Human immunodeficiency virus 1, 3B, MT4, 120 h. Summed up: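 MT-4 cells infected with HIV-1 IIIB at ~100 times the CCID50 per ml, mixed 1:1 with serial compound dilutions, incubated at 37 °C for 5 days. Viable cell number then determined. EC50 = concentration reducing virus-induced cytopathicity by 50%.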
On the technique in general: Protection from cytopathic effect is a common read-out in antiviral testing.

Activity calls are given as the source filed them. No cut-off for these calls is given here. Where only a bound is given, the exact number is not on record here.

`Cc1cc(C)cc(Cn2c(SCC(=O)Nc3ccc(S(C)(=O)=O)cc3Cl)nc3ccc(Cl)cc32)c1`: the outcome in data set [1] and in data set [5] was inactive. Besides, the IC50 (usually the concentration at which inhibition is half-maximal) in data set [2] stood at 70.5 µM. The selectivity ratio in data set [3] is < 1. Besides, the CC50 (as a rule, the concentration at which the toxic effect on the cells reaches its halfway point) in data set [4] turned out to be 88.8 µM. Also, the EC50 – broadly, the concentration needed to bring the measured effect to its halfway point – in data set [6] is > 88.8 µM.

With `Cc1cc(C)cc(Cn2c(SCC(=O)Nc3ccccc3Cl)nc3ccc(Cl)cc32)c1`, the result in data set [1] and in data set [5] was inactive. In addition, the IC50 in data set [2] was > 255 µM. The selectivity ratio in data set [3] turned out to be 7. Besides, the CC50 in data set [4] amounted to 141 µM. Also, the EC50 in data set [6] worked out at 19.6 µM.

Turning to `Cc1cc(C)cc(S(=O)(=O)n2c(SCC(=O)Nc3ccccc3[N+](=O)[O-])nc3ccc(Cl)cc32)c1`, the result in data set [1] and in data set [5] was inactive. Moreover, the IC50 in data set [2] was 37 µM. Moreover, the selectivity ratio in data set [3] was > 182. Besides, in data set [4], the CC50 is > 235 µM. Further, the EC50 in data set [6] was found to be 1.3 µM.

In the case of `Cc1cc(C)cc(S(=O)(=O)n2c(=S)[nH]c3ccccc32)c1`, the result in data set [1] and in data set [5] was inactive. Also, the IC50 in data set [2] came to 1.35 µM. Further, in data set [3], the selectivity ratio stood at 455. Besides, in data set [4], the CC50 turned out to be 41 µM. Moreover, in data set [6], the EC50 came to 0.09 µM.

With `Cc1cc(C)cc(S(=O)(=O)n2c(SCC(=O)Nc3ccccc3Cl)nc3ccc(Cl)cc32)c1`, the result in data set [1] and in data set [5] was inactive. Moreover, in data set [2], the IC50 came out at 18.6 µM. Moreover, the selectivity ratio in data set [3] was found to be 56. In addition, in data set [4], the half-maximal cytotoxic concentration (CC50) came out at 99.3 µM. In addition, the EC50 in data set [6] was 1.77 µM.

Consider `COC(=O)c1ccc(NC(=O)CSc2nc3ccccc3n2Cc2cc(C)cc(C)c2)c(Cl)c1`, for which the outcome in data set [1] and in data set [5] was inactive. Further, the IC50 in data set [2] was determined as 40.3 µM. In data set [3], the selectivity ratio was found to be 32. For the same compound, in data set [4], the CC50 was 191 µM. Further, in data set [6], the EC50 is 6.03 µM.

Take `Cc1cc(C)cc(Cn2c(=S)[nH]c3ccccc32)c1`: the outcome in data set [1] and in data set [5] was inactive. For the same compound, the IC50 in data set [2] is 27.2 µM. Also, the selectivity ratio in data set [3] stood at 4. Moreover, the CC50 in data set [4] worked out at 5.74 µM. Also, the EC50 in data set [6] was 1.3 µM.

As for `Cc1cc(C)cc(S(=O)(=O)n2c(SCC(=O)Nc3ccccc3Cl)nc3ccccc32)c1`, the result in data set [1] and in data set [5] was inactive. Also, the IC50 in data set [2] came to 51.9 µM. Besides, the selectivity ratio in data set [3] was found to be 1220. Further, in data set [4], the CC50 came to 107 µM. The EC50 in data set [6] turned out to be 0.088 µM.

In the case of `Cc1cc(C)cc(Cn2c(SCC(=O)Nc3ccc(S(N)(=O)=O)cc3Cl)nc3ccccc32)c1`, the result in data set [1] and in data set [5] was inactive. Also, the IC50 in data set [2] turned out to be 1.02 µM. For the same compound, the selectivity ratio in data set [3] came out at 530. Besides, the half-maximal cytotoxic concentration (CC50) in data set [4] was found to be 111 µM. Moreover, the EC50 in data set [6] is 0.21 µM.

`Cc1cc(C)cc(S(=O)(=O)n2c(SCC(=O)Nc3ccc(S(C)(=O)=O)cc3Cl)nc3ccc(Cl)cc32)c1`: the result in data set [1] and in data set [5] was inactive. For the same compound, in data set [2], the half-maximal inhibitory concentration (IC50) amounted to 2.61 µM. The selectivity ratio in data set [3] was determined as 7. Also, the CC50 in data set [4] turned out to be 3.59 µM. In addition, the EC50 in data set [6] is 0.5 µM.

As to `Cc1cc(C)cc(Cn2c(SCC(=O)Nc3ccccc3Cl)nc3ccccc32)c1`, the outcome in data set [1] and in data set [5] was inactive. Further, the IC50 in data set [2] was 42.1 µM. Besides, the selectivity ratio in data set [3] is 99. Moreover, the CC50 in data set [4] was 111 µM. The EC50 in data set [6] worked out at 1.12 µM.

With `Cc1cc(C)cc(S(=O)(=O)n2c(SCC(=O)Nc3ccccc3[N+](=O)[O-])nc3ccccc32)c1`, the result in data set [1] and in data set [5] was inactive. The 50% inhibitory concentration (IC50) in data set [2] was 100 µM. Moreover, the selectivity ratio in data set [3] is ≥ 652. Further, the CC50 in data set [4] was ≥ 26.1 µM. Further, the EC50 in data set [6] came to 0.04 µM.

Turning to `Cc1cc(C)cc(Cn2c(SCC(=O)Nc3ccccc3Br)nc3ccc(Cl)cc32)c1`, the outcome in data set [1] and in data set [5] was inactive. In addition, the IC50 in data set [2] is > 233 µM. In data set [3], the selectivity ratio worked out at 5. The CC50 in data set [4] is 174 µM. For the same compound, the EC50 in data set [6] was 32.5 µM.

Regarding `Cc1cc(C)cc(Cn2c(SCC(=O)Nc3ccccc3[N+](=O)[O-])nc3ccccc32)c1`, the outcome in data set [1] and in data set [5] was inactive. Moreover, in data set [2], the IC50 came out at 3.91 µM. Moreover, the selectivity ratio in data set [3] was 184. Further, the CC50 in data set [4] turned out to be 194 µM. The EC50 in data set [6] was 1.05 µM.

Turning to `Cc1cc(C)cc(Cn2c(SCC(=O)Nc3ccccc3[N+](=O)[O-])nc3ccc(Cl)cc32)c1`, the outcome in data set [1] and in data set [5] was inactive. Also, the IC50 in data set [2] was > 249 µM. Further, the selectivity ratio in data set [3] is ≤ 5. Besides, the CC50 in data set [4] was 131 µM. Moreover, the EC50 in data set [6] is ≥ 26 µM.

Regarding `Cc1cc(C)cc(S(=O)(=O)n2c(SCC(=O)Nc3ccc(S(N)(=O)=O)cc3Cl)nc3ccc(Cl)cc32)c1`, the result in data set [1] and in data set [5] was inactive. Also, the IC50 in data set [2] is 3.04 µM. Also, in data set [3], the selectivity ratio stood at 38. Further, the CC50 in data set [4] is 23.4 µM. The EC50 in data set [6] was 0.62 µM.

As to `COC(=O)c1ccc(NC(=O)CSc2nc3ccc(Cl)cc3n2Cc2cc(C)cc(C)c2)c(Cl)c1`, the result in data set [1] and in data set [5] was inactive. In data set [2], the IC50 was > 227 µM. Moreover, the selectivity ratio in data set [3] is < 1. The CC50 in data set [4] was found to be 105 µM. In addition, the EC50 in data set [6] is > 105 µM.

Turning to `O=C1Nc2ccc(Cl)cc2[C@@](C#CC2CC2)(C(F)(F)F)O1` [EFAVIRENZ], the CC50 in data set [4] was > 6.34 µM. For the same compound, the EC50 in data set [6] was determined as 0.006 µM.

In the case of `Cc1cc(C)cc(S(=O)(=O)n2c(SCC(=O)Nc3ccc(C)cc3Cl)nc3ccccc32)c1`, the result in data set [1] and in data set [5] was inactive. Moreover, in data set [2], the IC50 was 0.55 µM. The selectivity ratio in data set [3] came out at 135. Besides, the CC50 in data set [4] was 5.4 µM. Also, the EC50 in data set [6] was found to be 0.04 µM.

As for `Cc1cc(C)cc(S(=O)(=O)n2c(SCC(=O)Nc3ccc(S(C)(=O)=O)cc3Cl)nc3ccccc32)c1`, the outcome in data set [1] and in data set [5] was inactive. In addition, the IC50 in data set [2] was 0.12 µM. In addition, the selectivity ratio in data set [3] was > 5540. For the same compound, the CC50 in data set [4] was > 222 µM. In addition, in data set [6], the EC50 turned out to be 0.04 µM.

As for `Cc1cc(C)cc(Cn2c(SCC(=O)Nc3ccc(S(C)(=O)=O)cc3Cl)nc3ccccc32)c1`, the result in data set [1] and in data set [5] was inactive. In addition, the IC50 in data set [2] is 1.93 µM. Moreover, in data set [3], the selectivity ratio is 196. Further, the CC50 in data set [4] came out at 106 µM. Besides, the EC50 in data set [6] came out at 0.54 µM.

On to `Cc1cc(C)cc(S(=O)(=O)n2c(SCC(=O)Nc3ccc(S(N)(=O)=O)cc3Cl)nc3ccccc32)c1`, for which the result in data set [1] and in data set [5] was inactive. In addition, the IC50 in data set [2] was determined as 18.5 µM. Moreover, the selectivity ratio in data set [3] was determined as 1280. For the same compound, the CC50 in data set [4] is 25.6 µM. The EC50 in data set [6] stood at 0.02 µM.

With `COC(=O)c1ccc(NC(=O)CSc2nc3ccccc3n2S(=O)(=O)c2cc(C)cc(C)c2)c(Cl)c1`, the result in data set [1] and in data set [5] was inactive. The IC50 in data set [2] stood at 162 µM. For the same compound, the selectivity ratio in data set [3] was determined as 1320. The CC50 in data set [4] is 145 µM. The EC50 in data set [6] is 0.11 µM.

Consider `Cc1cc(C)cc(S(=O)(=O)n2c(SCC(=O)Nc3ccccc3Br)nc3ccccc32)c1`, for which the outcome in data set [1] and in data set [5] was inactive. Further, the IC50 in data set [2] amounted to 0.18 µM. Besides, the selectivity ratio in data set [3] is ≥ 3930. Moreover, in data set [6], the concentration giving a half-maximal response (EC50) is 0.06 µM.

Take `Cc1cc(C)cc(Cn2c(=S)[nH]c3ccc(Cl)cc32)c1`: the outcome in data set [1] and in data set [5] was inactive. Moreover, the selectivity ratio in data set [3] was determined as 4.

Regarding `Cc1ccnc2c1NC(=O)c1cccnc1N2C1CC1` [NEVIRAPINE], in data set [4], the CC50 was > 15 µM.

Take `Cc1cc(C)cc(Cn2c(SCC(=O)Nc3ccccc3Br)nc3ccccc32)c1`: the outcome in data set [1] and in data set [5] was inactive. In addition, the IC50 in data set [2] was 15 µM. Also, the selectivity ratio in data set [3] was ≥ 128. Further, the CC50 in data set [4] was ≥ 144 µM. The EC50 in data set [6] was 1.12 µM.

Turning to `Cc1cc(C)cc(S(=O)(=O)n2c(=S)[nH]c3ccc(Cl)cc32)c1`, the outcome in data set [1] and in data set [5] was inactive. Moreover, the IC50 in data set [2] turned out to be 1.76 µM. In data set [3], the selectivity ratio amounted to 1860. In addition, the CC50 in data set [4] was 93.1 µM. In addition, the EC50 in data set [6] came out at 0.05 µM.

Regarding `Cc1cc(C)cc(S(=O)(=O)n2c(SCC(=O)Nc3ccccc3Br)nc3ccc(Cl)cc32)c1`, the result in data set [1] and in data set [5] was inactive. Besides, the IC50 in data set [2] came to 63.5 µM. Also, the selectivity ratio in data set [3] was found to be 37. Besides, the CC50 in data set [4] was 145 µM. In addition, the EC50 in data set [6] amounted to 3.86 µM.
